According to ChEMBL document CHEMBL1649190, “Identification and characterization of mefloquine efficacy against JC virus in vitro” (Antimicrob Agents Chemother, 2009):
Structures can show the parent of a compound that is named as a salt.

Tests used:
JC polyomavirus [1] = assay: microbe, parasite or virus in culture; format: functional, cell-based; conditions: M1/SVEdelta, SVG-A, 72 h
Plasma = assay: Drug concentration in human plasma; format: ADME, cell-free; conditions: read-out: Drug uptake
in vitro [2] = conditions: human
in vitro [3] = conditions: human; remark: listed apart in the source
[4] = Lipophilicity, log P of the compound; format: physicochemical; conditions: octanol/water
JC polyomavirus [5] = assay: Antiviral activity against JC polyomavirus Mad4 infected in human SVG-A cells assessed as inhibition of viral replication after 3 days; format: functional, cell-based; conditions: 72 h
Method in brief: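 SVG-A cells (2,000/well) in MEM with 2% heat-inactivated FBS and 4 mM L-glutamine were exposed to JCV(Mad4) plus compound over a concentration range for 60 min at 37°C. Drug-containing medium was then added. Cells were fixed, then stained for VP1 (PAb597) and DAPI and imaged. Infection rate was % VP1+/DAPI+ cells; inhibition was scaled to infected and uninfected controls. EC50 came from a sigmoid fit, n = 5.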

JC polyomavirus [6] = assay: Antiviral activity against JC polyomavirus Mad1 infected in human PHFG cells assessed as inhibition of viral replication after 7 to 10 days
JC polyomavirus [7] = assay: Antiviral activity against JC polyomavirus M1/SVEdelta infected in human SVG-A cells assessed as inhibition of viral replication after 3 days; conditions: 72 h
[8] = SVG-A cells infected with JC polyomavirus M1/SVEdelta

For `CC(=O)O[C@H]1C[C@@]2(C)[C@@H](C[C@@H](O)[C@H]3[C@@]4(C)CC[C@@H](O)[C@@H](C)[C@@H]4CC[C@@]32C)/C1=C(\CCC=C(C)C)C(=O)O` [FUSIDIC ACID], the EC50 (JC polyomavirus [1]) was 8.6 µM, the concentration (Plasma) was 19 µM and the selectivity ratio (in vitro [2]; [8]) was greater than 2. It also gave a CC50 (in vitro [3]; SVG-A cells) greater than 40 µM.
Work on `COc1ccc([C@@H]2Sc3ccccc3N(CCN(C)C)C(=O)[C@@H]2OC(C)=O)cc1` [DILTIAZEM HYDROCHLORIDE] yielded an EC50 (JC polyomavirus [1]) of 8.5 µM, a concentration (Plasma) of 0.5 µM and a CC50 (in vitro [3]; SVG-A cells) greater than 40 µM.
For `COc1cc(C)c(C(=O)Oc2cc(C)c(C(=O)O)c(O)c2C)c(OC)c1C` [DIFFRACTAIC ACID], the EC50 (JC polyomavirus [1]) was 14.4 µM, the selectivity ratio (in vitro [2]; [8]) was greater than 2 and the CC50 (in vitro [3]; SVG-A cells) was greater than 40 µM.
`O[C@H](c1cc(C(F)(F)F)nc2c(C(F)(F)F)cccc12)[C@@H]1CCCCN1` (racemic) [(R,S)-MEFLOQUINE] showed an EC50 (JC polyomavirus [1]) of 2.7 µM.
With `O[C@@H](c1cc(C(F)(F)F)nc2c(C(F)(F)F)cccc12)[C@H]1CCCCN1` [(S,R)-MEFLOQUINE] the EC50 (JC polyomavirus [1]) was 4.5 µM.
`CCC(=O)Nc1ccc(Cl)c(Cl)c1` [PROPANIL] showed an EC50 (JC polyomavirus [1]) of 7.8 µM, a selectivity ratio (in vitro [2]; [8]) greater than 2 and a CC50 (in vitro [3]; SVG-A cells) greater than 40 µM.
Work on `OC(c1cc(C(F)(F)F)nc2c(C(F)(F)F)cccc12)C1CCCCN1` (configuration not stated) [MEFLOQUINE] yielded an EC50 (JC polyomavirus [1]) of 4 µM, an IC50 (JC polyomavirus [1]) of 3.9 µM and a concentration (Plasma) of 6 µM. The logP [4] was 2.47, the IC50 (JC polyomavirus [5]) was 4 µM and the selectivity ratio (in vitro [2]; svg-a) was greater than 2. The CC50 (in vitro [3]; svg-a) was 16.1 µM, the IC50 (JC polyomavirus [6]) was 5 µM and the IC50 (JC polyomavirus [7]) was 4 µM.
In the case of `Cc1c(Cl)cccc1Nc1ccccc1C(=O)O` [TOLFENAMIC ACID], the EC50 (JC polyomavirus [1]) is reported as 15 µM and the selectivity ratio (in vitro [2]; [8]) is reported as greater than 3.
`Clc1ccc(COC(Cn2ccnc2)c2ccc(Cl)cc2Cl)c(Cl)c1` (configuration not stated) [MICONAZOLE NITRATE] gave a CC50 (in vitro [3]; svg-a) of 22.9 µM.
With `O=C(O)Cc1ccccc1Nc1c(Cl)cccc1Cl` [DICLOFENAC SODIUM] the EC50 (JC polyomavirus [1]) was 8.3 µM, the concentration (Plasma) was 8 µM and the selectivity ratio (in vitro [2]; [8]) was greater than 2. For the same compound, the CC50 (in vitro [3]; SVG-A cells) was 30.5 µM.
`Cc1cccc(Nc2ccccc2C(=O)O)c1C` [MEFENAMIC ACID] showed an EC50 (JC polyomavirus [1]) of 10.9 µM, a concentration (Plasma) of 40 µM and a selectivity ratio (in vitro [2]; [8]) greater than 2. The CC50 (in vitro [3]; SVG-A cells) was greater than 40 µM.
For `Cc1nccc2c1[nH]c1ccccc12` [HARMAN], the EC50 (JC polyomavirus [1]) was 14.4 µM, the selectivity ratio (in vitro [2]; [8]) was greater than 2 and the CC50 (in vitro [3]; SVG-A cells) was greater than 40 µM.
With `CC1=C(/C=C/C(C)=C/C=C/C(C)=C\C(=O)O)C(C)(C)CCC1` [ISOTRETINOIN] the EC50 (JC polyomavirus [1]) was 4.4 µM, the concentration (Plasma) was 24 µM and the selectivity ratio (in vitro [2]; svg-a) was greater than 2. It also gave a CC50 (in vitro [3]; SVG-A cells) greater than 40 µM.
With `O=c1c2ccccc2oc2ccccc12` [XANTHONE] the EC50 (JC polyomavirus [1]) was 16.8 µM, the selectivity ratio (in vitro [2]; [8]) was greater than 2 and the CC50 (in vitro [3]; SVG-A cells) was greater than 40 µM.
Work on `CC(C)c1ccc2c(c1)CC[C@H]1[C@](C)(C(N)=O)CCC[C@]21C` [DEHYDROABIETAMIDE] yielded a selectivity ratio (in vitro [2]; [8]) greater than 2 and a CC50 (in vitro [3]; SVG-A cells) greater than 40 µM.
In the case of `O=C(O)c1ccccc1Nc1cccc(C(F)(F)F)c1` [FLUFENAMIC ACID], the EC50 (JC polyomavirus [1]) is reported as 11 µM and the selectivity ratio (in vitro [2]; [8]) is reported as greater than 3.
`Cc1c(Nc2ncccc2C(=O)O)cccc1C(F)(F)F` [FLUNIXIN MEGLUMINE] showed an EC50 (JC polyomavirus [1]) of 14.5 µM, a selectivity ratio (in vitro [2]; [8]) greater than 2 and a CC50 (in vitro [3]; SVG-A cells) greater than 40 µM.
